Source: ChEMBL document CHEMBL1123589, “Phenylpiperazine-based radiopharmaceuticals for brain imaging. 3. Synthesis and evaluation of radioiodinated 1-alkyl-4-phenylpiperazines” (J Med Chem, 1987)
Where “and” joins values, the source holds several entries; their conditions need not be identical. Identical values can stand only once.

Legend:
Details in all cases: in vivo
[1] = tested on: Rattus norvegicus; assay: The biodistribution of the [125I]-labeled compound in rats after intravenous injection was evaluated in thyroid at 1.00 hrs; value ranges from 1.69-2.41 (ID.kg/g); assay type: ADME, organism-based, Thyroid gland
Method in brief: (§1)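 Male Sprague-Dawley rats (250–300 g) under ether anesthesia given iv 0.1 mL saline containing 10–15 μCi of NCA ¹²⁵I-labeled agent (chloramine-T iodination, HPLC-purified). Groups of 3 killed at 0.25, 1 and 4 h. Blood and tissues excised, weighed and γ-counted. Values are mean (range) of % injected dose × body mass (kg) per gram of tissue.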

[2] = tested on: Canis familiaris; assay: The biodistribution of the [131I]-labeled compound in dog (mass= 5.7 kg), 2 hr after intravenous injection was evaluated in heart; assay type: ADME, organism-based, Canis lupus familiaris
Method in brief: (§2)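 One female dog (5.7 kg) premedicated im with acepromazine maleate, then anesthetized iv with sodium nembutal/saline (1:1). Given 1.0 mCi iv of ¹³¹I-labeled agent. Killed 2 h post-dose with iv nembutal. Tissues excised, weighed and counted; blood, fat and muscle masses estimated as 7.5%, 27.5% and 40% of body weight. Expressed as % ID/organ and % ID·kg/g.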

[3] = tested on: Rattus norvegicus; assay: The biodistribution of the [125I]-labeled compound in rats after intravenous injection was evaluated in adrenal at 0.25 hrs; value ranges from 1.43-1.71 (ID.kg/g); assay type: ADME, organism-based
Method in brief: (§3)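 Male Sprague-Dawley rats (250–300 g) under ether anesthesia were given an iv injection of no-carrier-added 125I-labelled agent (10–15 μCi in 0.1 mL saline). The agent was iodinated with chloramine-T in acetate buffer and purified by C-18 HPLC. Groups of N = 3 were killed at 0.25, 1 and 4 h. Blood and tissues were weighed and γ-counted. Values are % ID·kg/g, mean (range).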

[4] = tested on: Canis familiaris; assay: The biodistribution of the [131I]-labeled compound in dog (mass= 5.7 kg), 2 hr after intravenous injection was evaluated in cerebellum (ID.kg/g); assay type: ADME, organism-based, Canis lupus familiaris; method in brief: as §2
[5] = tested on: Rattus norvegicus; assay: The biodistribution of the [125I]-labeled compound in rats after intravenous injection was evaluated in muscle at 1.00 hrs (ID.kg/g); assay type: ADME, organism-based, Muscle tissue; method in brief: as §1
[6] = tested on: Canis familiaris; assay: The biodistribution of the [131I]-labeled compound in dog (mass= 5.7 kg), 2 hr after intravenous injection was evaluated in lung (ID.kg/g); assay type: ADME, organism-based, Canis lupus familiaris; method in brief: as §2
[7] = tested on: Rattus norvegicus; assay: The biodistribution of the [125I]-labeled compound in rats after intravenous injection was evaluated in brain at 4.00 hrs; value ranges from 0.25-0.41 (ID.kg/g); assay type: ADME, organism-based; method in brief: as §3
[8] = tested on: Rattus norvegicus; assay: The biodistribution of the [125I]-labeled compound in rats after intravenous injection was evaluated in lung at 1.00 hrs; value ranges from 1.20-1.42( ID.kg/g); assay type: ADME, organism-based
Method in brief: (§4)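 Male Sprague-Dawley rats (250–300 g), under ether anesthesia, given 10–15 μCi of the NCA ¹²⁵I-labeled agent iv in 0.1 mL saline. Groups of N = 3 were killed at 0.25, 1 or 4 h. Blood and tissues were removed, weighed and counted in a γ-well scintillation counter. Values are mean % ID·kg/g (range).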

[9] = tested on: Rattus norvegicus; assay: The biodistribution of the [125I]-labeled compound in rats after intravenous injection was evaluated in brain at 0.25 hrs; value ranges from 0.32-0.38 (ID.kg/g); assay type: ADME, organism-based; method in brief: as §3
[10] = tested on: Rattus norvegicus; assay: The biodistribution of the [125I]-labeled compound in rats after intravenous injection was evaluated in heart at 4.00 hrs; value ranges from 0.11-0.15 (ID.kg/g); assay type: ADME, organism-based; method in brief: as §4
[11] = tested on: Canis familiaris; assay: The biodistribution of the [131I]-labeled compound in dog (mass= 5.7 kg), 2 hr after intravenous injection was evaluated in brain (ID.kg/g); assay type: ADME, organism-based, Canis lupus familiaris; method in brief: as §2
[12] = tested on: Rattus norvegicus; assay: The biodistribution of the [125I]-labeled compound in rats after intravenous injection was evaluated in fat at 4.00 hrs (ID.kg/g); assay type: ADME, organism-based, Adipose tissue; method in brief: as §3
[13] = tested on: Rattus norvegicus; assay: The biodistribution of the [125I]-labeled compound in rats after intravenous injection was evaluated in adrenal at 4.00 hrs; value ranges from 0.81-1.19 (ID.kg/g); assay type: ADME, organism-based; method in brief: as §3
[14] = tested on: Rattus norvegicus; assay: The biodistribution of the [125I]-labeled compound in rats after intravenous injection was evaluated in fat at 1.00 hrs (ID.kg/g); assay type: ADME, organism-based, Adipose tissue; method in brief: as §3
[15] = tested on: Rattus norvegicus; assay: The biodistribution of the [125I]-labeled compound in rats after intravenous injection was evaluated in fat at 0.25 hr; value ranges from 0.03-0.05 (ID.kg/g); assay type: ADME, organism-based, Adipose tissue; method in brief: as §3
[16] = tested on: Canis familiaris; assay: The biodistribution of the [131I]-labeled compound in dog (mass= 5.7 kg), 2 hr after intravenous injection was evaluated in thyroid (ID.kg/g); assay type: ADME, organism-based, Canis lupus familiaris, Thyroid gland; method in brief: as §2
[17] = tested on: Rattus norvegicus; assay: The biodistribution of the [125I]-labeled compound in rats after intravenous injection was evaluated in lung at 0.25 hrs; value ranges from 0.81-1.16 (ID.kg/g); assay type: ADME, organism-based; method in brief: as §4
[18] = tested on: Canis familiaris; assay: The biodistribution of the [131I]-labeled compound in dog (mass= 5.7 kg), 2 hr after intravenous injection was evaluated in liver (ID.kg/g); assay type: ADME, organism-based, Canis lupus familiaris; method in brief: as §2
[19] = tested on: Canis familiaris; assay: The biodistribution of the [131I]-labeled compound in dog (mass= 5.7 kg), 2 hr after intravenous injection was evaluated in cerebellum; assay type: ADME, organism-based, Canis lupus familiaris; method in brief: as §2
[20] = tested on: Rattus norvegicus; assay: The biodistribution of the [125I]-labeled compound in rats after intravenous injection was evaluated in kidney at 4.00 hrs; value ranges from 0.32-0.42 (ID.kg/g); assay type: ADME, organism-based; method in brief: as §4
[21] = tested on: Rattus norvegicus; assay: The biodistribution of the [125I]-labeled compound in rats after intravenous injection was evaluated in thyroid at 0.25 hrs; value ranges from 3.39-4.05 (ID.kg/g); assay type: ADME, organism-based, Thyroid gland; method in brief: as §1
[22] = tested on: Canis familiaris; assay: The biodistribution of the [131I]-labeled compound in dog (mass= 5.7 kg), 2 hr after intravenous injection was evaluated in heart (ID.kg/g); assay type: ADME, organism-based, Canis lupus familiaris; method in brief: as §2
[23] = tested on: Rattus norvegicus; assay: The biodistribution of the [125I]-labeled compound in rats after intravenous injection was evaluated in liver at 1.00 hrs; value ranges from 0.19-0.24 (ID.kg/g); assay type: ADME, organism-based; method in brief: as §4
[24] = tested on: Rattus norvegicus; assay: The biodistribution of the [125I]-labeled compound in rats after intravenous injection was evaluated in brain at 1.00 hrs (ID.kg/g); assay type: ADME, organism-based; method in brief: as §3
[25] = tested on: Canis familiaris; assay: The biodistribution of the [131I]-labeled compound in dog (mass= 5.7 kg), 2 hr after intravenous injection was evaluated in cortex; assay type: ADME, organism-based, Canis lupus familiaris; method in brief: as §2
[26] = tested on: Canis familiaris; assay: The biodistribution of the [131I]-labeled compound in dog (mass= 5.7 kg), 2 hr after intravenous injection was evaluated in kidney; assay type: ADME, organism-based, Canis lupus familiaris; method in brief: as §2
[27] = tested on: Rattus norvegicus; assay: The biodistribution of the [125I]-labeled compound in rats after intravenous injection was evaluated in liver at 0.25 hr; value ranges from 0.27-0.39 (ID.kg/g); assay type: ADME, organism-based; method in brief: as §4
[28] = tested on: Canis familiaris; assay: The biodistribution of the [131I]-labeled compound in dog (mass= 5.7 kg), 2 hr after intravenous injection was evaluated in cortex (ID.kg/g); assay type: ADME, organism-based, Canis lupus familiaris; method in brief: as §2
[29] = tested on: Rattus norvegicus; assay: The biodistribution of the [125I]-labeled compound in rats after intravenous injection was evaluated in blood at 4.00 hrs (ID.kg/g); assay type: ADME, organism-based; method in brief: as §3
[30] = tested on: Rattus norvegicus; assay: The biodistribution of the [125I]-labeled compound in rats after intravenous injection was evaluated in heart at 0.25 hrs; value ranges from 0.26-0.32 (ID.kg/g); assay type: ADME, organism-based; method in brief: as §3
[31] = tested on: Rattus norvegicus; assay: The biodistribution of the [125I]-labeled compound in rats after intravenous injection was evaluated in lung at 4.00 hrs; value ranges from 0.45-0.67 (ID.kg/g); assay type: ADME, organism-based; method in brief: as §4

Q: How did the Biodistribution [1] turn out when `CCCCN1CCN(c2ccc(I)cc2)CC1` was run?
A: 2.41%

Q: And the Biodistribution [2]?
A: 0.182%

Q: And the Biodistribution [3]?
A: 1.71%

Q: And the Biodistribution [4]?
A: 0.165%

Q: What about the Biodistribution [5] of the same compound?
A: 0.04 %ID·kg/g

Q: And the Biodistribution [6]?
A: 1.287% and 0.143%

Q: And the Biodistribution [7]?
A: 0.41%

Q: And the Biodistribution [8]?
A: 1.42%

Q: And the Biodistribution [9]?
A: 0.38%

Q: And the Biodistribution [10]?
A: 0.15%

Q: What about the Biodistribution [11] of the same compound?
A: 1.824% and 0.165%

Q: And the Biodistribution [12]?
A: 0.02%

Q: What about the Biodistribution [13] of the same compound?
A: 1.19%

Q: What about the Biodistribution [14] of the same compound?
A: 0.01 % ID·kg/g

Q: And the Biodistribution [15]?
A: 0.05%

Q: What about the Biodistribution [16] of the same compound?
A: 0.032% and 0.342%

Q: What about the Biodistribution [17] of the same compound?
A: 1.16%

Q: And the Biodistribution [18]?
A: 6.68% and 1.88%

Q: What about the Biodistribution [19] of the same compound?
A: 1.571%

Q: And the Biodistribution [20]?
A: 0.42%

Q: And the Biodistribution [21]?
A: 4.05%

Q: What about the Biodistribution [22] of the same compound?
A: 0.85%

Q: And the Biodistribution [23]?
A: 0.24%

Q: And the Biodistribution [24]?
A: 0.28%

Q: What about the Biodistribution [25] of the same compound?
A: 0.1%

Q: And the Biodistribution [26]?
A: 0.88%

Q: What about the Biodistribution [27] of the same compound?
A: 0.39%

Q: And the Biodistribution [28]?
A: 0.171%

Q: And the Biodistribution [29]?
A: 0.01 % ID·kg/g

Q: What about the Biodistribution [30] of the same compound?
A: 0.32%

Q: And the Biodistribution [31]?
A: 0.67%
